# Reference: ChEMBL document CHEMBL3351523 (Bioorg Med Chem, 2014)
# Tested on: not listed separately
# Assay: Cytotoxicity against mock-infected human MT4 cells after 96 hrs by MTT assay
# Format: cell-based
# Conditions: not given
# Method in brief: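 Exponentially growing MT-4 cells were seeded at 1 × 10^5 cells/mL in RPMI-1640 with 10% FBS and held at 37 °C, 5% CO2 with serial compound dilutions. Viability was read by MTT after 96 h. CC50 from linear regression against untreated controls.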
row,Compound,CC50 at 96 h [µM]
1,CC(=O)Nc1ccc(Cc2nc3cc(Cl)c(Cl)cc3[nH]2)cc1,> 100
2,CC(CC(=O)O)n1c(Cc2ccc(Cl)cc2)nc2ccccc21 (stereo not given),> 100
3,c1ccc2[nH]c(C[C@@H]3CCCN4CCCC[C@H]34)nc2c1,17
4,Clc1ccc2[nH]c(C[C@@H]3CCCN4CCCC[C@H]34)nc2c1,53
5,c1ccc2[nH]c(C[C@H]3CCCN4CCCC[C@H]34)nc2c1,> 100

# Tested on: not listed separately
# Assay: Cytotoxicity against mock-infected african green monkey Vero 76 cells after 48 to 96 hrs by MTT assay
# Format: cell-based
# Conditions: chlorocebus sabaeus, mock-infected Vero 76 cells
row,Compound,CC50 [µM]
1,CC(=O)Nc1ccc(Cc2nc3cc(Cl)c(Cl)cc3[nH]2)cc1,> 100
2,CC(CC(=O)O)n1c(Cc2ccc(Cl)cc2)nc2ccccc21 (stereo not given),> 100
3,c1ccc2[nH]c(C[C@@H]3CCCN4CCCC[C@H]34)nc2c1,> 100
4,Clc1ccc2[nH]c(C[C@@H]3CCCN4CCCC[C@H]34)nc2c1,> 100
5,c1ccc2[nH]c(C[C@H]3CCCN4CCCC[C@H]34)nc2c1,> 100

# Tested on: Human immunodeficiency virus 1
# Assay: Antiviral activity against HIV1 infected in human MT4 cells assessed as inhibition of virus-induced cytopathogenicity after 4 days by MTT assay
# Format: functional, organism-based
# Conditions: Human immunodeficiency virus 1, MT4, 96 h
# Method in brief: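 MT-4 cells (1 × 10^4/well in RPMI) were infected acutely with HIV-1 IIIB, 100 CCID50 (m.o.i. 0.01), with serial dilutions from 100 µM, 1:5. After 4 days at 37 °C, protection from virus-induced cytopathogenicity was read by MTT. EC50 came from linear regression against untreated controls.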
row,Compound,EC50 [µM]
1,CC(=O)Nc1ccc(Cc2nc3cc(Cl)c(Cl)cc3[nH]2)cc1,> 100
2,CC(CC(=O)O)n1c(Cc2ccc(Cl)cc2)nc2ccccc21 (stereo not given),> 100
3,c1ccc2[nH]c(C[C@@H]3CCCN4CCCC[C@H]34)nc2c1,> 100
4,Clc1ccc2[nH]c(C[C@@H]3CCCN4CCCC[C@H]34)nc2c1,> 100
5,c1ccc2[nH]c(C[C@H]3CCCN4CCCC[C@H]34)nc2c1,> 100

# Tested on: Coxsackievirus B5
# Assay: Antiviral activity against Coxsackievirus B5 infected in african green monkey Vero 76 cells assessed as reduction in plaque number after 3 days by plaque reduction assay
# Format: functional, organism-based
# Conditions: Enterovirus B, 72 h
row,Compound,EC50 [µM]
1,CC(=O)Nc1ccc(Cc2nc3cc(Cl)c(Cl)cc3[nH]2)cc1,> 100
2,CC(CC(=O)O)n1c(Cc2ccc(Cl)cc2)nc2ccccc21 (stereo not given),> 100
3,c1ccc2[nH]c(C[C@@H]3CCCN4CCCC[C@H]34)nc2c1,> 100
4,Clc1ccc2[nH]c(C[C@@H]3CCCN4CCCC[C@H]34)nc2c1,> 100
5,c1ccc2[nH]c(C[C@H]3CCCN4CCCC[C@H]34)nc2c1,> 100

# Tested on: Vaccinia virus
# Assay: Antiviral activity against Vaccinia Virus infected in african green monkey Vero 76 cells assessed as reduction in plaque number after 3 days by plaque reduction assay
# Format: functional, organism-based
# Conditions: Orthopoxvirus vaccinia, 72 h
row,Compound,EC50 [µM]
1,CC(=O)Nc1ccc(Cc2nc3cc(Cl)c(Cl)cc3[nH]2)cc1,> 100
2,CC(CC(=O)O)n1c(Cc2ccc(Cl)cc2)nc2ccccc21 (stereo not given),> 100
3,c1ccc2[nH]c(C[C@@H]3CCCN4CCCC[C@H]34)nc2c1,> 100
4,Clc1ccc2[nH]c(C[C@@H]3CCCN4CCCC[C@H]34)nc2c1,> 100
5,c1ccc2[nH]c(C[C@H]3CCCN4CCCC[C@H]34)nc2c1,> 100

# Tested on: Human alphaherpesvirus 1
# Assay: Antiviral activity against HSV1 infected in african green monkey Vero 76 cells assessed as reduction in plaque number after 3 days by plaque reduction assay
# Format: functional, organism-based
# Conditions: Human alphaherpesvirus 1, Vero, 72 h
row,Compound,EC50 [µM]
1,CC(=O)Nc1ccc(Cc2nc3cc(Cl)c(Cl)cc3[nH]2)cc1,> 100
2,CC(CC(=O)O)n1c(Cc2ccc(Cl)cc2)nc2ccccc21 (stereo not given),> 100
3,c1ccc2[nH]c(C[C@@H]3CCCN4CCCC[C@H]34)nc2c1,> 100
4,Clc1ccc2[nH]c(C[C@@H]3CCCN4CCCC[C@H]34)nc2c1,> 100
5,c1ccc2[nH]c(C[C@H]3CCCN4CCCC[C@H]34)nc2c1,> 100

# Tested on: Yellow fever virus
# Assay: Antiviral activity against Yellow fever virus infected in BHK21 cells assessed as inhibition of virus-induced cytopathogenicity after 3 to 4 days by MTT assay
# Format: functional, organism-based
# Conditions: BHK-21
row,Compound,EC50 [µM]
1,CC(=O)Nc1ccc(Cc2nc3cc(Cl)c(Cl)cc3[nH]2)cc1,> 100
2,CC(CC(=O)O)n1c(Cc2ccc(Cl)cc2)nc2ccccc21 (stereo not given),> 100
3,c1ccc2[nH]c(C[C@@H]3CCCN4CCCC[C@H]34)nc2c1,> 100
4,Clc1ccc2[nH]c(C[C@@H]3CCCN4CCCC[C@H]34)nc2c1,> 100
5,c1ccc2[nH]c(C[C@H]3CCCN4CCCC[C@H]34)nc2c1,> 100

# Tested on: Respiratory syncytial virus
# Assay: Antiviral activity against Respiratory syncytial virus infected in african green monkey Vero 76 cells assessed as reduction in plaque number after 5 days by plaque reduction assay
# Format: functional, organism-based
# Conditions: human respiratory syncytial virus, 120 h
row,Compound,EC50 [µM]
1,CC(=O)Nc1ccc(Cc2nc3cc(Cl)c(Cl)cc3[nH]2)cc1,> 100
2,CC(CC(=O)O)n1c(Cc2ccc(Cl)cc2)nc2ccccc21 (stereo not given),> 100
3,c1ccc2[nH]c(C[C@@H]3CCCN4CCCC[C@H]34)nc2c1,> 100
4,Clc1ccc2[nH]c(C[C@@H]3CCCN4CCCC[C@H]34)nc2c1,> 100
5,c1ccc2[nH]c(C[C@H]3CCCN4CCCC[C@H]34)nc2c1,> 100

# Tested on: Poliovirus 1
# Assay: Antiviral activity against Poliovirus type 1 Sabin strain infected in african green monkey Vero 76 cells assessed as reduction in plaque number after 2 days by plaque reduction assay
# Format: functional, organism-based
# Conditions: Enterovirus C, 48 h
row,Compound,EC50 [µM]
1,CC(=O)Nc1ccc(Cc2nc3cc(Cl)c(Cl)cc3[nH]2)cc1,> 100
2,CC(CC(=O)O)n1c(Cc2ccc(Cl)cc2)nc2ccccc21 (stereo not given),> 100
3,c1ccc2[nH]c(C[C@@H]3CCCN4CCCC[C@H]34)nc2c1,> 100
4,Clc1ccc2[nH]c(C[C@@H]3CCCN4CCCC[C@H]34)nc2c1,> 100
5,c1ccc2[nH]c(C[C@H]3CCCN4CCCC[C@H]34)nc2c1,> 100

# Tested on: Reovirus sp.
# Assay: Antiviral activity against Reovirus type-1 infected in BHK21 cells assessed as inhibition of virus-induced cytopathogenicity after 3 to 4 days by MTT assay
# Format: functional, organism-based
# Conditions: BHK-21
row,Compound,EC50 [µM]
1,CC(=O)Nc1ccc(Cc2nc3cc(Cl)c(Cl)cc3[nH]2)cc1,> 100
2,CC(CC(=O)O)n1c(Cc2ccc(Cl)cc2)nc2ccccc21 (stereo not given),> 100
3,c1ccc2[nH]c(C[C@@H]3CCCN4CCCC[C@H]34)nc2c1,> 100
4,Clc1ccc2[nH]c(C[C@@H]3CCCN4CCCC[C@H]34)nc2c1,> 100
5,c1ccc2[nH]c(C[C@H]3CCCN4CCCC[C@H]34)nc2c1,> 100

# Tested on: Vesicular stomatitis virus
# Assay: Antiviral activity against Vesicular stomatitis virus infected in african green monkey Vero 76 cells assessed as reduction in plaque number after 2 days by plaque reduction assay
# Format: functional, organism-based
# Conditions: 48 h
row,Compound,EC50 [µM]
1,CC(=O)Nc1ccc(Cc2nc3cc(Cl)c(Cl)cc3[nH]2)cc1,> 100
2,CC(CC(=O)O)n1c(Cc2ccc(Cl)cc2)nc2ccccc21 (stereo not given),> 100
3,c1ccc2[nH]c(C[C@@H]3CCCN4CCCC[C@H]34)nc2c1,> 100
4,Clc1ccc2[nH]c(C[C@@H]3CCCN4CCCC[C@H]34)nc2c1,> 100
5,c1ccc2[nH]c(C[C@H]3CCCN4CCCC[C@H]34)nc2c1,> 100

# Tested on: not listed separately
# Assay: Cytotoxicity against mock-infected BHK21 cells after 48 to 96 hrs by MTT assay
# Format: functional
# Conditions: Mesocricetus auratus, BHK-21
# Method in brief: (§1)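 Mock-infected MDBK (6 × 10^5 cells/mL; MEM-E, 10% horse serum, 1 mM pyruvate) or BHK (1 × 10^6 cells/mL; MEM-E, 10% FBS) cells were incubated at 37 °C, 5% CO2 with serial dilutions from 100 µM, 1:5. Viability by MTT after 48–96 h. CC50 from linear regression against untreated controls.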
row,Compound,CC50 [µM]
1,CC(=O)Nc1ccc(Cc2nc3cc(Cl)c(Cl)cc3[nH]2)cc1,> 100
2,CC(CC(=O)O)n1c(Cc2ccc(Cl)cc2)nc2ccccc21 (stereo not given),> 100
3,c1ccc2[nH]c(C[C@@H]3CCCN4CCCC[C@H]34)nc2c1,78
4,Clc1ccc2[nH]c(C[C@@H]3CCCN4CCCC[C@H]34)nc2c1,52
5,c1ccc2[nH]c(C[C@H]3CCCN4CCCC[C@H]34)nc2c1,> 100

# Tested on: Bovine viral diarrhea virus 1
# Assay: Antiviral activity against Bovine viral diarrhea virus infected in MDBK cells assessed as inhibition of virus-induced cytopathogenicity after 3 to 4 days by MTT assay
# Format: functional, organism-based
# Conditions: Bovine viral diarrhea virus isolates and strains
row,Compound,EC50 [µM]
1,CC(=O)Nc1ccc(Cc2nc3cc(Cl)c(Cl)cc3[nH]2)cc1,> 100
2,CC(CC(=O)O)n1c(Cc2ccc(Cl)cc2)nc2ccccc21 (stereo not given),> 100
3,c1ccc2[nH]c(C[C@@H]3CCCN4CCCC[C@H]34)nc2c1,34
4,Clc1ccc2[nH]c(C[C@@H]3CCCN4CCCC[C@H]34)nc2c1,17
5,c1ccc2[nH]c(C[C@H]3CCCN4CCCC[C@H]34)nc2c1,> 100

# Tested on: not listed separately
# Assay: Cytotoxicity against mock-infected MDBK cells after 48 to 96 hrs by MTT assay
# Format: cell-based, Bos taurus
# Conditions: cattle
# Method in brief: as §1
row,Compound,CC50 [µM]
1,CC(=O)Nc1ccc(Cc2nc3cc(Cl)c(Cl)cc3[nH]2)cc1,> 100
2,CC(CC(=O)O)n1c(Cc2ccc(Cl)cc2)nc2ccccc21 (stereo not given),> 100
3,c1ccc2[nH]c(C[C@@H]3CCCN4CCCC[C@H]34)nc2c1,> 100
4,Clc1ccc2[nH]c(C[C@@H]3CCCN4CCCC[C@H]34)nc2c1,77
5,c1ccc2[nH]c(C[C@H]3CCCN4CCCC[C@H]34)nc2c1,> 100
